Experimental findings from ChEMBL document CHEMBL1151732, “Synthesis and anticancer activity comparison of phenylalkyl isoselenocyanates with corresponding naturally occurring and synthetic isothiocyanates” (J Med Chem, 2008) are described below.

One may read the IC50 as the concentration that gives 50% inhibition.

Calls of active or inactive are those of the source. No cut-off for these calls is given here.

The test system of series [1] is Mus musculus. The experiment in a line: Toxicity in human UACC-903 cells xenografted in Harlan Sprague-Dawley athymic nude mouse assessed as effect on body weight at 0.76 uM, ip administered three times per week. Type of series: organism-based. The following applies: in vivo. The procedure, abridged: (§1)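 Female athymic nude mice aged 4–6 weeks received 5×10^6 UACC 903 cells s.c. in 0.2 ml DMEM/10% FBS above both rib cages. After six days they were randomized (5 mice/group, 2 tumors/mouse) and dosed i.p. with 0.76 μmoles (3 ppm selenium) Mon/Wed/Fri; controls received DMSO vehicle. Caliper tumor volume (mm³) and body weight were recorded thrice weekly.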

The subject of the next series is Caco-2. The experiment in a line: Cytotoxicity against human Caco-2 cells after 24 hrs by MTS assay. The following applies: Caco-2, 24 h.
Series [2] relates to UACC-903. The experiment in a line: Antiproliferative activity against human UACC-903 cells assessed as BrdU incorporation after 24 hrs by ELISA relative to control. The format is functional, cell-based. The procedure, abridged:
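UACC 903 cells, 5×10^3 per well, treated 24 h with DMSO vehicle or increasing concentrations of test agents. Proliferating cells were measured by BrdU incorporation with a BrdU ELISA kit. Values are expressed as percent of DMSO-treated cells, as the mean of three independent experiments with SEM.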

The test system of a further series is HT-1080. As to the kind of experiment: Cytotoxicity against human HT1080 cells after 24 hrs by MTS assay. To be noted: HT-1080, 24 h. Background: Formazan colour is commonly taken as a measure of viable cells.
The subject of series [3] is UACC-903. As to the kind of experiment: Cytotoxicity against human UACC-903 cells after 24 hrs by MTS assay. To be noted: UACC-903, 24 h.
For a further series, the system named is PC-3. The experiment in a line: Cytotoxicity against human PC-3 cells after 24 hrs by MTS assay. To be noted: PC-3, 24 h.
The subject of series [4] is UACC-903. The experiment in a line: Induction of apoptosis in human UACC-903 cells assessed as increase in caspase 7 activity after 24 hrs relative to control. The format is functional, cell-based. An outline of the steps: (§2)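 Apoptosis was measured in UACC 903 cells seeded at 5×10^3 per well and treated 24 h with DMSO vehicle or increasing agent concentrations. Combined caspase-3/7 activity was read with the Apo-ONE homogeneous caspase-3/7 kit and reported as fold increase over vehicle-treated cells, averaged over three independent experiments with SEM.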

Series [5] relates to UACC-903. The experiment in a line: Antitumor activity in human UACC-903 cells xenografted in Harlan Sprague-Dawley athymic nude mouse assessed as reduction in tumor size at 0.76 uM, ip administered three times per week. Also noted: scale not given: the % may be the effect or the level left. The format is functional. An outline of the steps: as §1
A general note: Xenograft models place foreign cells or tissue in a host animal.

Series [6] has as its system UACC-903. The experiment in a line: Induction of apoptosis in human UACC-903 cells assessed as increase in caspase 3 activity after 24 hrs relative to control. The format is functional, cell-based. The procedure, abridged: as §2
The next series has as its system MDA-MB-231. As to the kind of experiment: Cytotoxicity against human MDA-MB-231 cells after 24 hrs by MTS assay. To be noted: MDA-MB-231, 24 h.
The subject of the next series is T98G. The experiment in a line: Cytotoxicity against human T98G cells after 24 hrs by MTS assay.
Series [7] deals with UACC-903. The experiment in a line: Cytotoxicity against human UACC-903 cells assessed as decrease in cell viability after 24 hrs by MTS assay relative to control. The following applies: for IC50: UACC-903, 24 h. The format is functional, cell-based. The procedure, abridged:
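UACC 903 melanoma cells, 5×10^3 per well in DMEM with 10% FBS, were exposed after 24 h to DMSO or 5, 10 or 15 μM agent for 24 h. Viability was read by MTS tetrazolium reduction to formazan and expressed as percent of DMSO control, as the mean of three independent experiments with SEM.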

Series [8] relates to Mus musculus. The experiment in a line: Toxicity in human UACC-903 cells xenografted in Harlan Sprague-Dawley athymic nude mouse assessed as effect on body weight at 2.5 uM, ip administered three times per week. Type of series: organism-based. To be noted: in vivo. The procedure, abridged:
(§3)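 UACC 903 xenografts: 5×10^6 cells s.c. in 0.2 ml DMEM/10% FBS at both flanks of 4–6-week-old female athymic nude mice. From day six, mice were randomized (5/group, 2 tumors each) and given 2.5 μmoles i.p. three times weekly (Mon/Wed/Fri), with DMSO vehicle controls. Tumor size (calipers, mm³) and body weight were measured thrice weekly.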

Series [9] has as its system UACC-903. As to the kind of experiment: Antitumor activity in human UACC-903 cells xenografted in Harlan Sprague-Dawley athymic nude mouse assessed as reduction in tumor size at 2.5 uM, ip administered three times per week. Type of series: functional. Also noted: scale not given: the % may be the effect or the level left. An outline of the steps:
as §3

On to `[Se]=C=NCCc1ccccc1` [PHENETHYLISOSELENOCYANATE], for which the Activity result in the series on Mus musculus [1] was “Non-toxic”; in the series on UACC-903 [2], “Dose-dependent effect”; in the series on UACC-903 [4], “Dose-dependent effect”; in the series on UACC-903 [5], 30%; with UACC-903 [6] it was “Dose-dependent effect”; in the series on UACC-903 [7] it was “Dose-dependent effect”. Further, the half-maximal inhibitory concentration (IC50) is 11 µM in the series on Caco-2; 12 µM with HT-1080; 12 µM in the series with UACC-903 [3]; 16 µM in the series with PC-3; 20 µM in the series on MDA-MB-231; 24 µM in the series on T98G.

For the molecule `CC(=O)NC(CSC(=[Se])NCCCCc1ccccc1)C(=O)O` (stereo not drawn), the figures for the 50% inhibitory concentration (IC50) with UACC-903 [3] and in the series with UACC-903 [7] were 17 µM and 10 µM, respectively.

Turning to `[Se]=C=NCc1ccccc1` [BENZYLISOSELENOCYANATE], the Activity result in the series with Mus musculus [1] is “Non-toxic”; with UACC-903 [2], “Dose-dependent effect”; with UACC-903 [4] it was “Dose-dependent effect”; in the series with UACC-903 [6] it was “Dose-dependent effect”; in the series on UACC-903 [7], “Dose-dependent effect”. The concentration for half-maximal inhibition (IC50) in the series on Caco-2 amounted to 13 µM; with HT-1080 it was 13 µM; with UACC-903 [3], 16 µM; in the series on PC-3 it was 24 µM; in the series on MDA-MB-231, 29 µM; with T98G, 43 µM.

With `S=C=NCCCCc1ccccc1` [PHENYLBUTYL ISOTHIOCYANATE], the 50% inhibitory concentration (IC50) was determined as 27 µM with Caco-2; 15 µM in the series on HT-1080; 16 µM with UACC-903 [3]; 24 µM in the series with PC-3; 27 µM in the series on MDA-MB-231; 35 µM with T98G. Also, the Activity result with UACC-903 [2] is “Dose-dependent effect”; in the series on Mus musculus [8] it was “Non-toxic”; in the series on UACC-903 [4], “Dose-dependent effect”; in the series with UACC-903 [6], “Dose-dependent effect”; in the series with UACC-903 [7], “Dose-dependent effect”; with UACC-903 [9], 40%. The result in the series on UACC-903 [5] was inactive.

Consider `S=C=NCCc1ccccc1` [PHENETHYLISOTHIOCYANATE], for which the IC50 in the series with Caco-2 is 14 µM; in the series on HT-1080 it was 15 µM; in the series with UACC-903 [3] it was 12 µM; in the series on PC-3 it was 24 µM; in the series on MDA-MB-231 it was 38 µM; with T98G, over 100 µM. The Activity entry in the series with UACC-903 [2] was “Dose-dependent effect”; with Mus musculus [8] it was “Non-toxic”; in the series on UACC-903 [4] it was “Dose-dependent effect”; in the series on UACC-903 [6], “Dose-dependent effect”; with UACC-903 [7], “Dose-dependent effect”; in the series with UACC-903 [9] it was 40%. The result in the series on UACC-903 [5] was inactive.

As for `S=C=NCc1ccccc1` [BENZYL ISOTHIOCYANATE], the half-maximal inhibitory concentration (IC50) in the series with Caco-2 was 15 µM; in the series with HT-1080, over 50 µM; in the series on UACC-903 [3], 15 µM; in the series on PC-3, over 50 µM; in the series with MDA-MB-231, 42 µM; in the series on T98G, over 100 µM. Besides, the Activity entry was “Dose-dependent effect” in the series on UACC-903 [2]; “Non-toxic” in the series on Mus musculus [8]; “Dose-dependent effect” with UACC-903 [4]; “Dose-dependent effect” in the series on UACC-903 [6]; “Dose-dependent effect” in the series on UACC-903 [7]; 40% in the series with UACC-903 [9]. Further, the outcome in the series with UACC-903 [5] was inactive.

With `CC(=O)NC(CSC(=S)NCCCCc1ccccc1)C(=O)O` (stereo not drawn), the 50% inhibitory concentration (IC50) in the series with UACC-903 [3] and in the series with UACC-903 [7] was 24 µM each time.

With `[Se]=C=NCCCCc1ccccc1` [PHENYLBUTYL ISOSELENOCYANATE], the Activity result with Mus musculus [1] is “Non-toxic”; in the series with UACC-903 [2] it was “Dose-dependent effect”; with UACC-903 [4], “Dose-dependent effect”; in the series with UACC-903 [5], 30%; with UACC-903 [6], “Dose-dependent effect”; in the series with UACC-903 [7], “Dose-dependent effect”. Moreover, the IC50 in the series on Caco-2 is 12 µM; in the series on HT-1080, 11 µM; with UACC-903 [3], 10 µM; in the series with PC-3, 19 µM; in the series with MDA-MB-231 it was 21 µM; in the series with T98G it was 27 µM.

Take `[Se]=C=NCCCCCCc1ccccc1` [PHENYLHEXYL ISOSELENOCYANATE]: the Activity result with Mus musculus [1] is “Non-toxic”; with UACC-903 [2], “Dose-dependent effect”; in the series with UACC-903 [4] it was “Dose-dependent effect”; in the series with UACC-903 [5], 30%; in the series with UACC-903 [6], “Dose-dependent effect”; in the series on UACC-903 [7] it was “Dose-dependent effect”. Also, the half-inhibitory concentration (IC50) in the series with Caco-2 was 10 µM; in the series on HT-1080 it was 12 µM; with UACC-903 [3], 10 µM; in the series with PC-3, 14 µM; in the series on MDA-MB-231 it was 22 µM; in the series with T98G, 23 µM.

Consider `S=C=NCCCCCCc1ccccc1` [PHENYLHEXYL ISOTHIOCYANATE], for which the half-inhibitory concentration (IC50) is 49 µM with Caco-2; 29 µM in the series on HT-1080; 15 µM with UACC-903 [3]; 17 µM in the series on PC-3; 24 µM with MDA-MB-231; 26 µM in the series with T98G. Further, the Activity result in the series with UACC-903 [2] is “Dose-dependent effect”; in the series on Mus musculus [8], “Non-toxic”; in the series with UACC-903 [4], “Dose-dependent effect”; in the series with UACC-903 [6], “Dose-dependent effect”; with UACC-903 [7], “Dose-dependent effect”; with UACC-903 [9], 40%. Further, in the series with UACC-903 [5], the result was inactive.
